Test results from ChEMBL document CHEMBL5705892, “MK-2206, an allosteric Akt inhibitor, enhances antitumor efficacy by standard chemotherapeutic agents or molecular targeted drugs in vitro and in vivo” (Mol Cancer Ther, 2010).
The source made the active and inactive calls. The rule behind the calls is not given here.

Experiments:
HCC70 = test: Synergistic antiproliferative activity against human HCC70 cells assessed as combination index at ED75 treated 24 hrs prior to lapatinib and measured after 72 hrs by celltiter-glo assay; assay type: functional; settings: time 96 hrs
NCI-H460 = test: Synergistic antiproliferative activity against human NCI-H460 cells assessed as combination index at ED50 measured after 72 hrs in presence of camptothecin by celltiter-glo assay; assay type: functional
A2780 [1] = test: Synergistic antiproliferative activity against human A2780 cells assessed as combination index at ED75 measured after 72 hrs in presence of carboplatin by celltiter-glo assay; assay type: functional
Method in brief: (§1)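 Cells were seeded at 2–3 × 10³ per well in RPMI 1640 with 10% FBS. At 24 h, MK-2206 and the partner drug were added simultaneously at constant concentration ratios spanning each agent's IC₅₀, for 72 h. Growth was read as cellular ATP by CellTiter-Glo. CI was taken from median-effect plots of each agent alone and in combination (Chou–Talalay), at ED₅₀, ED₇₅ and ED₉₀.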

SK-BR-3 [2] = test: Antiproliferative activity against human SK-BR-3 cells assessed as reduction in cell proliferation measured after 72 hrs by celltiter-glo assay; assay type: functional, cell-based; settings: SK-BR-3, 72 h
Method in brief: (§2)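 Cells in RPMI 1640 with 10% heat-inactivated FBS at 37°C and 5% CO₂ were seeded at 2 to 3 × 10³ per well. […] Growth was read as cellular ATP by CellTiter-Glo.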

SK-OV-3 = test: Synergistic antiproliferative activity against human SK-OV-3 cells assessed as combination index at ED90 measured after 96 hrs in presence of lapatinib by celltiter-glo assay; assay type: functional
MDA-MB-453 = test: Synergistic antiproliferative activity against human MDA-MB-453 cells assessed as combination index at ED75 measured after 72 hrs in presence of docetaxel by celltiter-glo assay; assay type: functional
Method in brief: (§3)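 Cells grown in RPMI 1640 with 10% heat-inactivated FBS at 37°C, 5% CO₂. Seeded at 2 to 3 × 10³ per well; drugs added 24 h later. […] Viability read as cellular ATP by CellTiter-Glo. CI calculated by Chou–Talalay from median-effect plots at ED50, ED75 and ED90.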

A-431 [3] = test: Antiproliferative activity against human A-431 cells assessed as reduction in cell proliferation measured after 72 hrs by celltiter-glo assay; assay type: functional, cell-based; settings: A-431, 72 h; method in brief: as §2
HCC1954 = test: Synergistic antiproliferative activity against human HCC1954 cells assessed as combination index at ED90 treated 24 hrs prior to lapatinib and measured after 72 hrs by celltiter-glo assay; assay type: functional; settings: time 96 hrs
Calu-6 = test: Synergistic antiproliferative activity against human Calu-6 cells assessed as combination index at ED50 measured after 72 hrs in presence of erlotinib by celltiter-glo assay; assay type: functional; method in brief: as §3
A-431 [4] = test: Synergistic antiproliferative activity against human A-431 cells assessed as combination index at ED90 measured after 72 hrs in presence of erlotinib by celltiter-glo assay; assay type: functional; method in brief: as §1
MDA-MB-468 [5] = test: Synergistic antiproliferative activity against human MDA-MB-468 cells assessed as combination index at ED75 measured after 96 hrs in presence of lapatinib by celltiter-glo assay; assay type: functional
NCI-H1299 [6] = test: Antiproliferative activity against human NCI-H1299 cells assessed as reduction in cell proliferation measured after 72 hrs by celltiter-glo assay; assay type: functional, cell-based; settings: NCI-H1299, 72 h; method in brief: as §2
NCI-H1703 = test: Induction of apoptosis in human NCI-H1703 cells assessed as fold induction of capsase-3/7 activity measured after 24 to 48 hrs in presence of gemcitabine by caspase-glo 3/7 assay; assay type: functional; settings: time 24-48 hrs
A2780 [7] = test: Synergistic antiproliferative activity against human A2780 cells assessed as combination index at ED90 measured after 72 hrs in presence of camptothecin by celltiter-glo assay; assay type: functional; method in brief: as §1
SK-BR-3 [8] = test: Synergistic antiproliferative activity against human SK-BR-3 cells assessed as combination index at ED75 measured after 72 hrs in presence of lapatinib by celltiter-glo assay; assay type: functional
[9] = In vivo inhibition of ERK phosphorylation at T202/Y204 residues in human NCI-H292 cells xenografted mouse at 120 mg/kg, po administered as single dose 2 hrs post-erlotinib treatment measured after 12 hrs by Western blot analysis relative to control; assay type: functional
BT-20 = test: Synergistic antiproliferative activity against human BT-20 cells assessed as combination index at ED90 measured after 72 hrs in presence of docetaxel by celltiter-glo assay; assay type: functional; method in brief: as §3
NCI-H661 = test: Synergistic antiproliferative activity against human NCI-H661 cells assessed as combination index at ED25 to ED90 measured after 72 hrs in presence of gemcitabine by celltiter-glo assay; assay type: functional
NCI-H1299 [10] = test: Synergistic antiproliferative activity against human NCI-H1299 cells assessed as fold change in erlotinib IC50 at 1 umol/L measured after 72 hrs in presence of erlotinib by celltiter-glo assay relative to erlotinib alone; assay type: functional; settings: dose 1 µmol/L
[11] = biological target: RAC-alpha serine/threonine-protein kinase (Homo sapiens) (UniProt P31749); test: Inhibition of AKT in human HCC827 cells assessed as reduction in S6 phosphorylation at S240/S244 residues at 5 umol/L measured after 5 hrs in presence of erlotinib by Western blot analysis; assay type: cell-based; settings: dose 5.0 µmol/L
Chain of RAC-alpha serine/threonine-protein kinase (Homo sapiens) (P31749 whole entry): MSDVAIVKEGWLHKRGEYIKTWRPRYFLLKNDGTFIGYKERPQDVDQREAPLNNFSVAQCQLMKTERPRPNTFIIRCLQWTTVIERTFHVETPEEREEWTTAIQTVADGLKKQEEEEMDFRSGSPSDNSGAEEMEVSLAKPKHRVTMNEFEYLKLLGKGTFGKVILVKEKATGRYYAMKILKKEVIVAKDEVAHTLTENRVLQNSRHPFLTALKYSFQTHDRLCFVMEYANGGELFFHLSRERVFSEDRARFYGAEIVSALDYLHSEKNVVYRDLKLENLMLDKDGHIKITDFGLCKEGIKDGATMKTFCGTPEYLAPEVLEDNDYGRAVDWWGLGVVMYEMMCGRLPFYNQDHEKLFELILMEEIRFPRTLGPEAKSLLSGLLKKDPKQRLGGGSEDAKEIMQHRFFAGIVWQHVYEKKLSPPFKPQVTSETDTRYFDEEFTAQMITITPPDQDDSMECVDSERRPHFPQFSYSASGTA

[12] = biological target: RAC-alpha serine/threonine-protein kinase (Homo sapiens) (UniProt P31749); test: Inhibition of AKT phosphorylation at S473 residue in human NCI-H1993 cells at 3 umol/L measured after 4 to 24 hrs in presence of gemcitabine by MSD assay; settings: time 4-24 hrs
[13] = biological target: RAC-alpha serine/threonine-protein kinase (Homo sapiens) (UniProt P31749); test: Inhibition of AKT in human HCC70 cells assessed as reduction in S6 phosphorylation at S240/S244 residues at 1 umol/L by Western blot analysis; assay type: cell-based; settings: dose 1.0 µmol/L, time 3-24 hrs
Method in brief: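 HCC70 cells at ~70% confluence were exposed to 10 µmol/L lapatinib, 1 µmol/L MK-2206, or both, for 0, 3, 6, 12 or 24 h. Lysates were prepared in Triton X-100/Tris buffer (pH 7.5) with protease and phosphatase inhibitors. Immunoblots after SDS-PAGE and nitrocellulose transfer were probed for pAkt and pS6.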

A2780 [14] = test: Cell cycle arrest in human A2780 cells assessed as increase in accumulation of cells at sub-G1 phase measured after 72 hrs in presence of 5-FU by propidium iodide staining based flow cytometry; assay type: functional
MDA-MB-468 [15] = test: Synergistic antiproliferative activity against human MDA-MB-468 cells assessed as combination index at ED75 treated 24 hrs prior to lapatinib and measured after 72 hrs by celltiter-glo assay; assay type: functional; settings: time 96 hrs
[16] = Toxicity in human HCC70 cells xenografted CB17/icr SCID mouse assessed as mortality at 120 mg/kg, po administered 3 times per week for 3 weeks starting 2 hrs post-lapatinib treatment and measured during compound dosing; assay type: organism-based; settings: in vivo, 504 h
Method in brief: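 HCC70 cells in 50% Matrigel/PBS injected s.c. into flank of female C.B-17/ICR-scid mice; dosing began after 3 wk, groups randomized at mean tumour 0.2 cm³ (n = 5). Lapatinib 100 mg/kg p.o. in distilled water, 5 d/wk for 3 wk; MK-2206 in 30% Captisol p.o. 3×/wk for 3 wk, given 2 h after lapatinib. Body weight and physical signs monitored throughout.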

Cl.NC1(c2ccc(-c3nc4ccn5c(=O)[nH]nc5c4cc3-c3ccccc3)cc2)CCC1
CI75 (HCC70): 0.18 | CI50 (NCI-H460): 0.39 | CI75 (A2780 [1]): 0.43 | IC50 (SK-BR-3 [2]): 0.1 µM | CI90 (SK-OV-3): 0.18 | CI75 (MDA-MB-453): 0.6 | IC50 (A-431 [3]): 5.5 µM | CI90 (HCC1954): 0.18 | CI50 (Calu-6): 0.49 | CI90 (A-431 [4]): 0.14 | CI75 (MDA-MB-468 [5]): 0.18 | IC50 (NCI-H1299 [6]): 27 µM | fold change (FC) (NCI-H1703): 1.5 | CI90 (A2780 [7]): 0.29 | CI75 (SK-BR-3 [8]): 0.19 | inhibition in vivo at 120 mg/kg [9]: 53.5% | CI90 (BT-20): 0.5 | CI (NCI-H661): 0.53 | Ratio IC50 (NCI-H1299 [10]): >7.9 | inhibition [11]: Active | inhibition [12]: Active | inhibition [13]: Dose-Dependent Effect | Activity (A2780 [14]): Dose-Dependent Effect | CI75 (MDA-MB-468 [15]): 0.18 | Activity [16]: Non-Toxic
